Results published in ChEMBL document CHEMBL4002597, “Exploration of novel piperazine or piperidine constructed non-covalent peptidyl derivatives as proteasome inhibitors” (Eur J Med Chem, 2017).
Active and inactive are the calls of the source. The rule behind the calls is not given here.

Assays:
[1] = molecular target: T1, Proteasome Macropain subunit MB1 (Homo sapiens, UniProt P28074); test: Inhibition of chymotrypsin-like activity of human 20S proteasome pretreated for 15 mins followed by Suc-Leu-Leu-Val-Tyr-AMC substrate addition by fluorescence assay
T1 sequence (P28074 whole entry): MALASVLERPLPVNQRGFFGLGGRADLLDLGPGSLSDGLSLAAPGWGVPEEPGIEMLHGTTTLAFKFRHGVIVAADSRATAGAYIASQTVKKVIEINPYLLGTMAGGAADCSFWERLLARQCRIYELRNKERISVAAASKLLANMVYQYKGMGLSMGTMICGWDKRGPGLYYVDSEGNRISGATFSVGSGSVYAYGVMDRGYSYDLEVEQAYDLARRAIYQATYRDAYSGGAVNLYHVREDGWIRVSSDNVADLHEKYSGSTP
Summary of the method: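 Purified human proteasome (25 μg/mL) in 100 mM Tris-HCl pH 8.0 preincubated with compound 15 min, then Suc-Leu-Leu-Val-Tyr-AMC (50 μM) added; 50 μL reaction. AMC release followed as fluorescence increase at ex 355/em 460 nm. IC50 from sigmoidal variable-slope fit.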

MM1.S = test: Cytotoxicity against human MM1S cells measured after 72 hrs by MTS assay; type: functional, cell-based
Summary of the method: (§1)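 MM-1S seeded at 2 × 10⁴/well or RPMI 8226 at 0.5 × 10⁴/well, 100 μL, exposed to compound 72 h. MTS added (0.5 mg/mL final) for 2–4 h, absorbance read at 490 nm with 690 nm background subtraction. Inhibition = (A_control − A_sample)/A_control; IC50 from sigmoidal variable-slope nonlinear fit.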

RPMI-8226 = test: Cytotoxicity against human RPMI8226 cells measured after 72 hrs by MTS assay; type: functional, cell-based; conditions: RPMI-8226, 72 h; summary of the method: as §1
[2] = molecular target: T2, Proteasome subunit beta type-5 (Mus musculus) (UniProt O55234); test: Inhibition of chymotrypsin-like activity of 20S proteasome in mouse blood at 2.5 uM pretreated for 40 mins followed by Suc-Leu-Leu-Val-Tyr-AMC substrate addition by fluorescence assay relative to control
T2 sequence (whole entry): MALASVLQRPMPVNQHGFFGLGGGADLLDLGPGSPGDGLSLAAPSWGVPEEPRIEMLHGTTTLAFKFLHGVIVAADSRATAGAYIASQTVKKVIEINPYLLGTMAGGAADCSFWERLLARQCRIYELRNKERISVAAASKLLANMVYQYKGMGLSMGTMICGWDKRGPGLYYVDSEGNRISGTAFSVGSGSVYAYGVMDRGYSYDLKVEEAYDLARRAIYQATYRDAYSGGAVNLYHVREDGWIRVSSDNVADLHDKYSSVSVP
Summary of the method: (§2)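 Normal mouse whole blood incubated with compound (1:50 volume ratio) 40 min, then pelleted. Cells lysed in 5 mM EDTA pH 8.0 at 4 °C 60 min, lysate protein by Bradford. 100 μg protein assayed in 20 mM HEPES pH 8.0, 0.5 mM EDTA, 0.05% SDS, 1% DMSO with 50 μM […]; fluorescence ex 355/em 460 nm.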

[3] = Half-life in mouse plasma at 2 uM by LC-MS/MS analysis; type: ADME, cell-free
Summary of the method: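 Mouse plasma on sodium heparin. 10 mM DMSO stocks diluted to 0.02 mM in 0.05 M sodium phosphate with 0.5% BSA, then spiked into pre-warmed plasma to 2 µM final, duplicates (n=2), 37 °C water bath. Each time point quenched with acetonitrile; sonicated, shaken, centrifuged, supernatant diluted 1:1 in water, LC-MS/MS.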

Mus musculus = test: In vivo inhibition of chymotrypsin-like activity of 20S proteasome in blood cell of BALB/c mouse at 5 mg/kg, iv after 2 hrs using Suc-Leu-Leu-Val-Tyr-AMC substrate measured by fluorescence assay; type: functional
Summary of the method: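 BALB/c mice 6-8 weeks, 3 per group, single i.v. dose; positive control 5 mg/kg. Tail-vein blood taken at 1, 2 and 24 h into K2-EDTA tubes. Blood PBS-washed, cells lysed in 5 mM EDTA pH 8.0 for 60 min at 4 °C, clarified lysate assayed for chymotrypsin-like activity as in the in vitro assay.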

[4] = molecular target: T2, Proteasome subunit beta type-5 (Mus musculus); test: Inhibition of chymotrypsin-like activity of 20S proteasome in mouse blood at 0.5 uM pretreated for 40 mins followed by Suc-Leu-Leu-Val-Tyr-AMC substrate addition by fluorescence assay; summary of the method: as §2

Compound | IC50 [1] [nM] | IC50 (MM1.S) [nM] | IC50 (RPMI-8226) [nM] | also measured
CC(C)(C)CNC(=O)C[C@H](NC(=O)C1CCN(C(=O)c2cnccn2)CC1)C(=O)N[C@@H](CCc1ccccc1)C(=O)NCc1ccccc1Cl | 2.4 | 11.8 | 15.9 | –
CC(C)(C)CNC(=O)C[C@H](NC(=O)N1CCC(NC(=O)c2cnccn2)CC1)C(=O)N[C@@H](CCc1ccccc1)C(=O)NCc1ccc2c(c1)OCO2 | 10 | – | – | –
CC(C)(C)CNC(=O)C[C@H](NC(=O)N1CCC(NC(=O)c2cnccn2)CC1)C(=O)N[C@@H](CCc1ccccc1)C(=O)NCc1ccccc1Cl | 1.1 | 18.8 | 20.3 | –
CC(C)(C)CNC(=O)C[C@H](NC(=O)N1CCC(C(=O)Nc2cnccn2)CC1)C(=O)N[C@@H](CCc1ccccc1)C(=O)NCc1ccc2c(c1)OCO2 | 2.9 | – | – | –
CC(C)(C)CNC(=O)C[C@H](NC(=O)c1ccc(F)cc1)C(=O)N[C@@H](CCc1ccccc1)C(=O)NCc1ccccc1Cl | – | – | – | half-life at 2 µM [3]: 5.61 h
CC(C)(C)CNC(=O)C[C@H](NC(=O)N1CCC(C(=O)Nc2cnccn2)CC1)C(=O)N[C@@H](CCc1ccccc1)C(=O)NCc1ccc(F)cc1F | 6.6 | – | – | –
CC(C)(C)CNC(=O)C[C@H](NC(=O)N1CCC(NC(=O)c2cnccn2)CC1)C(=O)N[C@@H](CCc1ccccc1)C(=O)NCc1ccc(F)cc1F | 10.8 | – | – | –
CC(C)C[C@H](NC(=O)[C@H](CC(=O)NCC(C)(C)C)NC(=O)N1CCC(NC(=O)c2cnccn2)CC1)C(=O)NCc1ccccc1Cl | 21.8 | – | – | –
CC(C)C[C@H](NC(=O)[C@H](CCc1ccccc1)NC(=O)CN1CCOCC1)C(=O)N[C@@H](Cc1ccccc1)C(=O)N[C@@H](CC(C)C)C(=O)[C@@]1(C)CO1 [CARFILZOMIB] | – | 1.5 | – | inhibition [2]: Active; inhibition (Mus musculus): Active; inhibition [4]: Active
CC(C)(C)CNC(=O)C[C@H](NC(=O)N1CCN(C(=O)c2ccc(F)cc2)CC1)C(=O)N[C@@H](CCc1ccccc1)C(=O)NCc1ccccc1Cl | 3.8 | – | – | –
C[C@H](NC(=O)[C@H](CC(=O)NCC(C)(C)C)NC(=O)N1CCC(NC(=O)c2cnccn2)CC1)C(=O)NCc1ccccc1Cl | 13.3 | – | – | –
CC(C)C[C@H](NC(=O)[C@H](CC(=O)NCC(C)(C)C)NC(=O)N1CCC(C(=O)Nc2cnccn2)CC1)C(=O)NCc1ccccc1Cl | 11.6 | – | – | –
C[C@H](NC(=O)[C@H](CC(=O)NCC(C)(C)C)NC(=O)N1CCC(C(=O)Nc2cnccn2)CC1)C(=O)NCc1ccccc1Cl | 19.7 | – | – | –
CC(C)(C)CNC(=O)C[C@H](NC(=O)N1CCC(C(=O)NCc2nccs2)CC1)C(=O)N[C@@H](CCc1ccccc1)C(=O)NCc1ccccc1Cl | 1 | 22.5 | 20.7 | inhibition [2]: Active; inhibition [4]: Active
CC(C)(C)CNC(=O)C[C@H](NC(=O)N1CCC(NC(=O)c2ccc(F)cc2)CC1)C(=O)N[C@@H](CCc1ccccc1)C(=O)NCc1ccccc1Cl | 1.2 | 6.3 | 8.4 | inhibition [2]: > 70%; half-life at 2 µM [3]: 11.2 h; inhibition in vivo at 5 mg/kg (Mus musculus): > 50%
CC(C)(C)CNC(=O)C[C@H](NC(=O)N1CCC(NC(=O)c2cnccn2)CC1)C(=O)N[C@@H](Cc1ccccc1)C(=O)NCc1ccccc1Cl | 41 | – | – | –
CC(C)(C)CNC(=O)C[C@H](NC(=O)N1CCC(C(=O)Nc2cnccn2)CC1)C(=O)N[C@@H](Cc1ccccc1)C(=O)NCc1ccccc1Cl | 18 | – | – | –

Further lines, with some results ahead:

IC50 [1] [nM] | Compound | IC50 (MM1.S) [nM] | IC50 (RPMI-8226) [nM] | also measured
192 | CC(C)(C)CNC(=O)C[C@H](NC(=O)N1CCC(C(=O)Nc2ccc(C(F)(F)F)cc2)CC1)C(=O)N[C@@H](CCc1ccccc1)C(=O)NCc1ccccc1Cl | – | – | –
0.6 | CC(C)(C)CNC(=O)C[C@H](NC(=O)N1CCC(C(=O)Nc2cnccn2)CC1)C(=O)N[C@@H](CCc1ccccc1)C(=O)NCc1ccccc1Cl | 15.8 | 17.1 | inhibition [2]: > 70%
7 | CC(C)(C)CNC(=O)C[C@H](NC(=O)N1CCC(C(=O)Nc2ccon2)CC1)C(=O)N[C@@H](CCc1ccccc1)C(=O)NCc1ccccc1Cl | – | – | –
0.9 | CC(C)(C)CNC(=O)C[C@H](NC(=O)N1CCC(C(=O)Nc2nccs2)CC1)C(=O)N[C@@H](CCc1ccccc1)C(=O)NCc1ccccc1Cl | 7.2 | 10.2 | inhibition [2]: Active; inhibition [4]: Active
1 | CC(C)(C)CNC(=O)C[C@H](NC(=O)N1CCC(C(=O)Nc2ccccn2)CC1)C(=O)N[C@@H](CCc1ccccc1)C(=O)NCc1ccccc1Cl | 4.3 | 3.8 | –
2.6 | CC(C)(C)CNC(=O)C[C@H](NC(=O)C1CCN(C(=O)c2ccc(F)cc2)CC1)C(=O)N[C@@H](CCc1ccccc1)C(=O)NCc1ccccc1Cl | 31.8 | 22.7 | –
25.7 | COc1ccc(NC(=O)C2CCN(C(=O)N[C@@H](CC(=O)NCC(C)(C)C)C(=O)N[C@@H](CCc3ccccc3)C(=O)NCc3ccccc3Cl)CC2)cc1 | – | – | –
0.7 | CC(C)(C)CNC(=O)C[C@H](NC(=O)N1CCC(C(=O)Nc2cccnc2)CC1)C(=O)N[C@@H](CCc1ccccc1)C(=O)NCc1ccccc1Cl | 20.7 | 20.8 | inhibition [2]: > 70%
1.5 | CC(C)(C)CNC(=O)C[C@H](NC(=O)N1CCC(C(=O)Nc2ccc(F)cc2)CC1)C(=O)N[C@@H](CCc1ccccc1)C(=O)NCc1ccccc1Cl | 12.5 | 13.9 | inhibition [2]: Active; inhibition [4]: Active
